Blank lines part the entries; values can stand above or below the molecule they belong to.
What was measured:
Cavia porcellus [1] = species: Cavia porcellus; assay: Inhibitory activity against Leukotriene C4 induced contractions; type: functional
[2] = target: T1, Cysteinyl leukotriene receptor 1 (Cavia porcellus, UniProt Q2NNR5); assay: Activity to bind against [3H]LTD4 radioligand in guinea pig
T1 sequence (Q2NNR5 whole entry): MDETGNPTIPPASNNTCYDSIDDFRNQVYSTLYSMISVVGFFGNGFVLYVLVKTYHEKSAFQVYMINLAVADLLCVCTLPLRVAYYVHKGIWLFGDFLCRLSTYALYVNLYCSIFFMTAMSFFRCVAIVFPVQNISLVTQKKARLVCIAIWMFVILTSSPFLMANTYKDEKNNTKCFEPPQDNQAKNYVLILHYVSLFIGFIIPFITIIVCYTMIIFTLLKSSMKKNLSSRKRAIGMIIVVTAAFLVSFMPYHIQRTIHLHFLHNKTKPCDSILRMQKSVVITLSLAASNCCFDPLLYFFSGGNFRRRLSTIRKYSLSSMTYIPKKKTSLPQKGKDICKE

Cavia porcellus [3] = assay: In vivo inhibitory activity against guinea pig systemic anaphylaxis when administered a compound dose (60 mg/kg) perorally; type: functional; details: po
Summary of the method: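 Male Hartley guinea pigs sensitised ip with ovalbumin (2.7 mg/kg) plus LPS adjuvant, then challenged 2 weeks later with 1% ovalbumin aerosol for 30 s. Pretreated with pyrilamine, indomethacin and propranolol 20 min before challenge. Compound given in PEG 400 1 h before challenge.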

Mus musculus = assay: In vivo inhibition of mouse ear inflammation; type: functional; set-up: concentration or dose not given beside the values
Summary of the method: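 Compound or ethanol vehicle applied topically to one ear of male DBA/2J mice 60 min before arachidonic acid (2 mg/ear). […] Groups of 5 mice.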

Cyclooxygenase [4] = target: T2, Cyclooxygenase (Rattus norvegicus, UniProt P35355+Q63921); assay: In vitro inhibitory activity against rat polymorphonuclear leukocyte cyclooxygenase; type: protein assay
T2 sequence (P35355 whole entry): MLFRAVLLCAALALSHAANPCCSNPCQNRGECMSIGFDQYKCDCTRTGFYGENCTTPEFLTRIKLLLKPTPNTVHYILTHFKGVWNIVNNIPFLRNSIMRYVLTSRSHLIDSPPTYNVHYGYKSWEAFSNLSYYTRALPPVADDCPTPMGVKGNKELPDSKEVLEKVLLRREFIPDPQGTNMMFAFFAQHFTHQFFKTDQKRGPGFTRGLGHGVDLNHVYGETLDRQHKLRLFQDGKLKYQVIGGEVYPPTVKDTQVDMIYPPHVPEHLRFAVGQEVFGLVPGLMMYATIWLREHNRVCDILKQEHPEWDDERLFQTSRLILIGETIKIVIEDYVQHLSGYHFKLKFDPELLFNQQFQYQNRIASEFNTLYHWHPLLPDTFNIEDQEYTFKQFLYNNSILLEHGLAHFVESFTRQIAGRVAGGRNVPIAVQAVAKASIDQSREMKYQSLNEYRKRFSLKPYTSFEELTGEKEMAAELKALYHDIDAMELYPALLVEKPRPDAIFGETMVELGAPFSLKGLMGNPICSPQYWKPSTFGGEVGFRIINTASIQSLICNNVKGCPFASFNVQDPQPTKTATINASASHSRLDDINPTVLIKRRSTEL
T2 sequence (Q63921 whole entry): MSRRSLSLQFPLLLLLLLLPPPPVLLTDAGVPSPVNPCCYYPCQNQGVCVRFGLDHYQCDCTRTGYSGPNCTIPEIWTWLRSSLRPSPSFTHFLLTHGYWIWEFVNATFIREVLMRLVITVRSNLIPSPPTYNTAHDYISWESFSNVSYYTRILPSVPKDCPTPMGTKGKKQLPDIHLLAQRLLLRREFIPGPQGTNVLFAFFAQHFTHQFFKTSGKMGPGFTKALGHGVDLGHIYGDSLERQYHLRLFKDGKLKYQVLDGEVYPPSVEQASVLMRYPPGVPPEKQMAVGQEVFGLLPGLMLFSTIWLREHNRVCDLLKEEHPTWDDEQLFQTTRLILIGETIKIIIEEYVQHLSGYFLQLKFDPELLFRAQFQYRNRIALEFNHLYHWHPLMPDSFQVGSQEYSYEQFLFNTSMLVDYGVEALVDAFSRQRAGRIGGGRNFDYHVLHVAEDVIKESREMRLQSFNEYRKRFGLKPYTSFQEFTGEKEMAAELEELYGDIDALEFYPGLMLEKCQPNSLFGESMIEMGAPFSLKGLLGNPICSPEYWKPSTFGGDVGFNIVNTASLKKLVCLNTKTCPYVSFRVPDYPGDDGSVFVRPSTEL
Summary of the method: (§1)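 Glycogen-elicited peritoneal PMNs from Sprague-Dawley rats were homogenized at 0 °C in 0.1 M Tris-HCl pH 8.2 with 10 μM NDGA. Compound (DMSO ≤0.1%) was preincubated 5 min at 37 °C, then 8 μM [14C]arachidonic acid with 4 mM glutathione and epinephrine was added for 10 min. TxB2 and PGF2α were measured by TLC and scintillation counting.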

Cavia porcellus [5] = species: Cavia porcellus; assay: Inhibitory activity against Leukotriene-D4 induced contractions; type: functional
Cyclooxygenase [6] = target: T2, Cyclooxygenase; assay: In vitro inhibitory activity against polymorphonuclear leukocyte cyclooxygenase; type: protein assay; summary of the method: as §1
Cyclooxygenase [7] = target: T2, Cyclooxygenase; assay: In vitro inhibitory activity against rat polymorphonuclear leukocyte Prostaglandin G/H synthase; type: functional; summary of the method: as §1
[8] = target: T3, Arachidonate 12-lipoxygenase (Rattus norvegicus) (UniProt Q02759); assay: In vitro inhibitory activity against rat platelet 12-lipoxygenase at 100 uM
T3 sequence (whole entry): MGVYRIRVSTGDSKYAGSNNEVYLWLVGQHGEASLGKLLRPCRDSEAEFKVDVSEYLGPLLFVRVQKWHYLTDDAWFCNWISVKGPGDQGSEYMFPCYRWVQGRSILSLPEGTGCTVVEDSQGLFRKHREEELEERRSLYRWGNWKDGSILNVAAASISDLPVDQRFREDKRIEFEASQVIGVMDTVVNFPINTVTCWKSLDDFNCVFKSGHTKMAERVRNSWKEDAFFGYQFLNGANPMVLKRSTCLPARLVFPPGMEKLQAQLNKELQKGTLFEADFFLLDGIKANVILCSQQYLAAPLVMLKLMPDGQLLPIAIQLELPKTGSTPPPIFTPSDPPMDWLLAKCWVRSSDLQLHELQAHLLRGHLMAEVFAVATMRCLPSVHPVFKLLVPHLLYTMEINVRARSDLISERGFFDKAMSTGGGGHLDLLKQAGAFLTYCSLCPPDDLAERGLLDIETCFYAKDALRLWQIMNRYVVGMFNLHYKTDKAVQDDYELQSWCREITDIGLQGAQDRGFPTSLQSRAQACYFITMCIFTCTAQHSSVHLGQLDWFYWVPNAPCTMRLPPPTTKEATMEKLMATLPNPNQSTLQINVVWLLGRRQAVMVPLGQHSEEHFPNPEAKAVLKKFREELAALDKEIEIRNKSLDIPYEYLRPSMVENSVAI
Summary of the method: (§2)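 Cell-free cytosolic 12-lipoxygenase from Sprague-Dawley rat platelets (0.4 mg/mL), preincubated 5 min at 30 °C with compound in DMSO (≤0.1% final), 25 mM Tris pH 7.4, 1 μM indomethacin, 100 μM glutathione; reaction started with 6 μM [14C]arachidonic acid and quenched with citric acid/NDGA after 3 min. 12-HETE isolated by TLC and counted by scintillation; % inhibition, duplicate.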

[9] = target: T4, Cyclooxygenase (Rattus norvegicus) (UniProt P35355+Q63921); assay: (§3) In vitro inhibitory activity against rat polymorphonuclear leukocyte Prostaglandin G/H synthase at 100 uM; type: protein assay; summary of the method: as §1
[10] = system: 5-lipoxygenase (Cavia porcellus); assay: Inhibitory activity against polymorphonuclear leukocyte 5-lipoxygenase using guinea pig supernatant at 10 uM
[11] = target: T3, Arachidonate 12-lipoxygenase (Rattus norvegicus); assay: In vitro inhibitory activity against rat platelet 12-lipoxygenase at 10 uM; summary of the method: as §2
[12] = target: T5, Polyunsaturated fatty acid 5-lipoxygenase (Homo sapiens) (UniProt P09917); assay: In vitro inhibitory activity against polymorphonuclear leukocyte 5-lipoxygenase in human cell at 10 uM
T5 sequence (whole entry): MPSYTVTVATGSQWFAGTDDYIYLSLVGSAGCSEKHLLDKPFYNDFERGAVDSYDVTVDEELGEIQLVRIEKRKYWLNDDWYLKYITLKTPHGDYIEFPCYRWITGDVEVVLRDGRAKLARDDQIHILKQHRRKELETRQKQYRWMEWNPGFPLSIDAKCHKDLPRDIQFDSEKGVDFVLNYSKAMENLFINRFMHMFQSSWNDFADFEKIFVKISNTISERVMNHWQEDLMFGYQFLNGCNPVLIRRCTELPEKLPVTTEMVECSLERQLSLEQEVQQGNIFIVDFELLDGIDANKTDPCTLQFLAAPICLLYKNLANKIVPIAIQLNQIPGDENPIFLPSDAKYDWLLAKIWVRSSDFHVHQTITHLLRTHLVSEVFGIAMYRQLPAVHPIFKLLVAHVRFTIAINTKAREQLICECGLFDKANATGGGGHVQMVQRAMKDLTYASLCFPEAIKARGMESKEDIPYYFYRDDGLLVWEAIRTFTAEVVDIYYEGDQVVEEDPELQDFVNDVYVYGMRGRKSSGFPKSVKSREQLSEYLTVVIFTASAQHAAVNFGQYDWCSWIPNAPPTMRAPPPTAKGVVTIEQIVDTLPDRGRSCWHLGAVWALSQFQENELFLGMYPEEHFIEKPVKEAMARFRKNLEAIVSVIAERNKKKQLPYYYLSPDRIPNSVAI
Summary of the method: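 Human PMNs from venous blood of a healthy volunteer (EDTA) were purified by dextran sedimentation, a Percoll gradient and NH4Cl red-cell lysis (>90% pure). They were held in Ca/Mg PBS with 1 mg/mL glucose and 1 μM indomethacin, then challenged with A23187 (0.8 μM) and [14C]arachidonic acid (4 μM) for 3 min. 5-HETE was measured by TLC and scintillation counting.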

Cyclooxygenase [13] = target: T2, Cyclooxygenase; assay: as §3; type: protein assay; summary of the method: as §1
[14] = target: T6, Polyunsaturated fatty acid 5-lipoxygenase (Rattus norvegicus) (UniProt P12527); assay: In vitro inhibitory activity against polymorphonuclear leukocyte 5-lipoxygenase in rat cell at 10 uM
T6 sequence (whole entry): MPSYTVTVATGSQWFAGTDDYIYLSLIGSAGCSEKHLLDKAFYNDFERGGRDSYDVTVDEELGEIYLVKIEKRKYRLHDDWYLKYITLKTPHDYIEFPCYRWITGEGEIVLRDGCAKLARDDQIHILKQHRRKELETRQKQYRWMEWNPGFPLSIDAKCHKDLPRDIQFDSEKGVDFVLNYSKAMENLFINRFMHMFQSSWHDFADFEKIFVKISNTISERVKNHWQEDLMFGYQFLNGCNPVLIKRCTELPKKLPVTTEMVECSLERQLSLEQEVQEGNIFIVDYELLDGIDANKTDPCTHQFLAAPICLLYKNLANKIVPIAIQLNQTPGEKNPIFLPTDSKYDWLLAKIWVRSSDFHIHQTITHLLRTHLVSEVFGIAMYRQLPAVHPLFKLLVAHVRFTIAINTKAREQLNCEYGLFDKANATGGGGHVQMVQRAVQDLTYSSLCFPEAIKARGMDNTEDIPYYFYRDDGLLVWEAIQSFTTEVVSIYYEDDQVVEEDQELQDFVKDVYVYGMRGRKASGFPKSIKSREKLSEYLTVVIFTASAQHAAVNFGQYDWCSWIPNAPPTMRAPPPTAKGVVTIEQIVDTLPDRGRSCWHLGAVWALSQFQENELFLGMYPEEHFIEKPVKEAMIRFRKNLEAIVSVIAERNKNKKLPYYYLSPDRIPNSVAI
Summary of the method: (§4)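 Intact glycogen-elicited peritoneal PMNs pooled from 4–5 Sprague-Dawley rats (250 g), preincubated 5 min at 30 °C with compound in DMSO (≤0.1% final) plus 1 μM indomethacin. Challenge with [14C]arachidonic acid (4 μM) and A23187 (0.8 μM) for 3 min. Extraction, TLC, 5-HETE by scintillation counting.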

[15] = target: T7, Polyunsaturated fatty acid 5-lipoxygenase (Homo sapiens, UniProt P09917); assay: In vitro inhibition of polymorphonuclear leukocyte derived human 5-lipoxygenase
T7 sequence (P09917 whole entry): T5 sequence (whole entry)
Summary of the method: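 PMNs from venous blood of healthy volunteers, isolated by dextran sedimentation and Percoll gradient (>90% pure) and held in Ca/Mg PBS with 1 mg/mL glucose and 1 μM indomethacin. Challenged with calcium ionophore and [14C]arachidonic acid for 3 min. 5-HETE measured by TLC and scintillation counting; IC50 read graphically.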

[16] = target: T4, Cyclooxygenase (Rattus norvegicus); assay: as §3; type: functional; summary of the method: as §1
[17] = target: T8, Polyunsaturated fatty acid 5-lipoxygenase (Rattus norvegicus, UniProt P12527); assay: In vitro inhibition of rat polymorphonuclear leukocyte 5-lipoxygenase; summary of the method: as §4
T8 sequence (P12527 whole entry): T6 sequence (whole entry)

Structure (SMILES): O=C(c1ccc(OCc2ccccc2)cc1)N(O)CCc1ccccc1
- IC50 (Cyclooxygenase [7]): 75 µM
- inhibition [8]: < 10%

Structure (SMILES): O=C(CCCc1ccccc1)NCCc1ccccc1
- inhibition [9]: < 10%
- inhibition [10]: 12%
- inhibition [11]: < 10%
- inhibition [12]: < 10%

Structure (SMILES): O=C(Cc1ccc(OCc2ccccc2)cc1)N(O)Cc1ccccc1
- Inhibition (Mus musculus): 37%
- inhibition [8]: 47%
- IC50 [15]: 0.12 µM
- inhibition [16]: 32%
- IC50 [17]: 0.1 µM

Second part, led by results:

- IC50 (Cavia porcellus [1]): 4.2 µM
- Ki [2]: > 100 µM
- IC50 (Cyclooxygenase [4]): 9 µM
- IC50 (Cavia porcellus [5]): 5 µM
- IC50 (Cyclooxygenase [6]): < 10 µM
Structure (SMILES): CN(O)C(=O)Cc1ccc(OCc2ccccc2)cc1
- inhibition in vivo at 60 mg/kg (Cavia porcellus [3]): 83%
- Inhibition (Mus musculus): 65%

- Inhibition (Cyclooxygenase [13]): 50%
- inhibition [14]: 21%
Structure (SMILES): O=C(O)CCCCN(O)C(=O)Cc1ccc(OCc2ccccc2)cc1
